Screening results (PubChem BioAssay)
The list is not random: actives were taken first. Their share in the collection is about 5.7%.
Calb FLC: affects C. albicans growth with fluconazole; C. albicans CaCi-2 (fluconazole-resistant clinical isolate) + fluconazole, Alamar Blue growth, 48 h; growth inhibition, % (no concentration beside the values); 300,000 tested, 0.57% active; AID 1979;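 active = growth inhibition above about 58% in most replicates, limit read from the data, passing the limit was not always enough; inconclusive = exactly half the replicates above a set limit; inactive = most replicates below a set limit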;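 also: all wells also contain fluconazole at 8 µg/ml as a sub-toxic cotreatment; 0% = median of DMSO wells and 100% = median of geldanamycin control wells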
T cruzi inh: blocks replication of Trypanosoma cruzi | 300,000 tested, 1.4% active | T. cruzi beta-gal in NIH3T3, luminescence, 90 h | AID 1885 | inhibition, % (concentration not given with the values);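 active = mean inhibition across valid replicates above about 55%, limit read from the data; inconclusive = mean below that limit but half or more replicates reach it; inactive = mean below it, under half of replicates reach it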;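 also: signal also drops with host cell toxicity which is not excluded here; 0% = plate median of DMSO wells and 100% = zero luminescence signal; higher percent means less beta-gal luminescence so fewer parasites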
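compound dosing = single 50 nL compound addition per well in DMSO | material = NIH/3T3 host cells with β-galactosidase reporter T. cruzi | input = 5,000 host fibroblasts per well | timing = ≥90 h infection period, 3 h prior cell attachment | read-out basis = percent inhibition of parasite-derived β-gal signal | detection = GalScreen β-gal luminescence, detergent lysis, 60 min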
SKKanGAS inh: SKKanGAS growth inhibition | AID 1662 | S. pyogenes SKKanGAS, kanamycin growth, BacTiter-Glo, 6 h | inhibition, % at 7.5 µM | 300,000 tested, 1.3% active;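 active = mean replicate score, as percent of positive control median, at least 50; inconclusive = mean below 50 but one replicate at or above 50; inactive = mean and every replicate below 50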;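 also: strain carries kanamycin resistance gene driven by streptokinase promoter and grows in 40 µg/ml kanamycin; loss of luminescence reflects streptokinase promoter inhibition or plain growth inhibition; 0% = median of DMSO wells and 100% = positive control at its reference dose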
CSC inhib: cancer stem cell inhibition | cancer stem cell-like cells viability, luminescence | inhibition, % at 7.5 µM | 300,000 tested, 1.1% active | AID 2717; in the data active = inhibition above about 75%; inconclusive = no clear call, values can overlap the other calls; tested in HMLE shEcad cells
Mdm2-MdmX inh: inhibitors of human Mdm2/MdmX interaction | O15151+Q00987 | SaOS-2 split-luciferase Mdm2/MdmX complementation, luminescence | inhibition, % at 8 µM | 330,000 tested, 3% active;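 active = inhibition of at least 50% at 8 µM in the primary screen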
Target sequence (O15151 whole entry, looked up): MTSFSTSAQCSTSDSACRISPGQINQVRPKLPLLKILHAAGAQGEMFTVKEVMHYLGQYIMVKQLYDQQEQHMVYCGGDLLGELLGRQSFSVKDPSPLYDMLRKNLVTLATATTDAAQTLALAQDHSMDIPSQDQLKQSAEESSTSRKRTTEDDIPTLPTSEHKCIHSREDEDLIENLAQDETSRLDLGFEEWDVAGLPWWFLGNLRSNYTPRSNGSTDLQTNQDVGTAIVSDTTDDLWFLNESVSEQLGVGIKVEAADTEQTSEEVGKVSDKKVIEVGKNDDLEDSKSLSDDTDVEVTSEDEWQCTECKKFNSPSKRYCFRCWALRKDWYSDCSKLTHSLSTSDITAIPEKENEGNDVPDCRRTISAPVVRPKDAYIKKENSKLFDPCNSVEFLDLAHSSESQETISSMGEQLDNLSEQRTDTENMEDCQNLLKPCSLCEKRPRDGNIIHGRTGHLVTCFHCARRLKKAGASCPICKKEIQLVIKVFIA
Target sequence (Q00987 whole entry, looked up): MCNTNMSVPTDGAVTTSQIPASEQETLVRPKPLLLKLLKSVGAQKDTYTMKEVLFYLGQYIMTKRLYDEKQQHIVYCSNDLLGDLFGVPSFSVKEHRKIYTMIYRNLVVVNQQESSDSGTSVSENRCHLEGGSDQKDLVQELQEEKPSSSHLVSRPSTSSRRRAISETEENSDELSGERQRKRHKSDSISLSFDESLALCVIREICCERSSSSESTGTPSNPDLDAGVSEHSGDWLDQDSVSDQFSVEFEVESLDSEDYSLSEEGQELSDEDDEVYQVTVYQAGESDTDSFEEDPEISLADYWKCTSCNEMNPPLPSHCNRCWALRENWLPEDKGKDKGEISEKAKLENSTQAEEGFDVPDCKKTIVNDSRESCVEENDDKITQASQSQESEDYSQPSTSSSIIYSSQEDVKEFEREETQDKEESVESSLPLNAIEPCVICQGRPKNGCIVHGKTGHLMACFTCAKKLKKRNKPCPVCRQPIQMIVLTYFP
Beta apoptosis: beta cell apoptosis inhibition. INS-1E cytokine-induced death, ATP luminescence, 48 h; percent of positive-control rescue, neutral wells zero. protection from apoptosis, % (no concentration beside the values). 300,000 tested, 0.8% active. AID 435005;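 active = Every replicate reaches about 75%, or at least half do and their mean reaches it too, limit read from the data; inconclusive = At least half of replicates reach the limit but their mean does not; inactive = Under half of replicates reach the limit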;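 also: 0% = cytokine-treated negative control wells and 100% = positive control rescue; higher means more ATP so stronger rescue from cytokine killing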
Mdm2 MdmX conf: confirmation of human Mdm2/MdmX interaction inhibitors; shares compounds with Mdm2-MdmX inh; Mdm2-MdmX binding, luminescent assay; inhibition, % at 8 µM; 10,000 tested, 55% active; AID 489028; in the data active = inhibition above about 40%
FLuc counter: counter-screen for Mdm2/MdmX inhibitors: full-length luciferase. shares compounds with Mdm2-MdmX inh. SaOS-2 full-length luciferase counterscreen, luminescence. inhibition, % at 8 µM. 6,200 tested, 77% active. AID 504607;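 active = mean inhibition at 8 µM reaching about 37%, which flags the compound as non-specific, limit read from the data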;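 also: p53-null SaOS-2 cells with luciferase driven by a doxycycline-inducible promoter; compound on cells about two nights before reading with doxycycline added after day one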
Starred values were filed as active, the others as inactive; ? = inconclusive; . = no result given; ! = a repeat was not active.

SMILES	Calb FLC	T cruzi inh	SKKanGAS inh	CSC inhib	Mdm2-MdmX inh	Beta apoptosis	Mdm2 MdmX conf	FLuc counter
Cc1cc(C)c(NC(=O)Cn2c(=O)c3cccn3c3ccccc32)c(C)c1	2	22	-3	-4	3	1	.	.
CCCCN1C(=S)NC[C@@H]1Cc1ccccc1	-13	-36	6	7	7	-4	.	.
CC(C)(C)NC(=O)C[C@H]1C[C@H](C(=O)N2CCCCC2)[C@@]2(CCc3ccccc3)c3[nH]c4ccc(Cl)cc4c3CCN2C1=O	.	.	.	.	52*	.	32	73*
CC(=O)Nc1ccc(Nc2nc(-c3c(C)nc4ccccn34)cs2)cc1	6	-18	6	59	66*	5	47*	66*
CN(C)CCCNC(=S)NCC(c1ccc(Cl)cc1Cl)c1c[nH]c2ccccc12 (stereo not given)	2	39	56*	-15	89*	17	65*	29
C[C@@H]1C=CC(=O)O[C@@H]1c1ccc(C(F)(F)F)cc1	-4	4	4	92*	76*	6	69*	9
COCc1cc(CN2CCN(Cc3ccsc3)C(CCO)C2)ccc1OC (stereo not given)	-12	2	-3	-9	0	-17	.	.
C=CCNC(=O)C1CC(=O)N(c2ccc(OCC(=O)Nc3ccc(Cl)c(C(F)(F)F)c3)cc2)C1 (stereo not given)	-25	-4	1	-8	78*	.	12	.
CCc1ccc2[nH]c3nc(N/N=C/c4ccc(O)cc4O)nnc3c2c1	?	57*	2	67	58*	108*	94*	29
COc1cccc(/C=N/NC(=O)CNC(=O)CCc2ccccc2)c1O	-4	-3	16	44	31	0	.	.
CCOC(=O)c1c(NC(=O)CSc2nnc(-c3c[nH]c4ccccc34)n2CCOC)sc2c1CCCCC2	-1	51	25	15	56*	32	17	.
CCCS(=O)(=O)c1nc(S(=O)(=O)c2ccc(C)cc2)c(N2CCN(C)CC2)s1	-1	2	-5	-4	18	-7	.	.
C=CCn1c(-c2ccc(S(=O)(=O)N3CCOCC3)cc2)csc1=Nc1ccccc1	-4	38	7	27	1	6	.	.
CCN(c1ccccc1)S(=O)(=O)c1ccc(C(=O)N(C)CCc2ccc(OC)c(OC)c2)cc1	-4	4	-1	-2	23	3	.	.
Oc1c(Cl)cc(Cl)cc1C=Nc1ccc2c(c1)OCCO2	-29	-5	5	-7	36	-3	.	.
Cc1cc(-c2ccc(C(C)C)c(S(=O)(=O)N3CCN(c4ccccn4)CC3)c2)on1	8	33	32	56	63*	32	62*	52*
O=C1C2C3C=CC(C3=C(c3ccccc3)c3ccccc3)C2C(=O)N1Cc1ccccc1 (stereo not given)	-1	18	-8	19	79*	7	-3	.
COC(CNC(=O)c1ccc2c(c1)ncn2-c1ccc(C)cc1C)OC	-7	14	-2	-1	14	-8	.	.
CN(Cc1cccs1)C(=O)COc1cccc2c1OC(C)(C)C2	.	.	.	.	35	-1	.	.
O=C(NCc1cccnc1)c1c(O)c2cccc3c2n(c1=O)CCC3	-4	19	-2	-1	71*	-7	45*	31
O=c1oc(-c2ccccc2F)nc2scc(-c3ccccc3)c12	10	-6	-1	12	53*	9	50*	171*
COc1ccccc1/C=C(\NC(=O)c1ccc(OC)c(OC)c1)C(=O)Nc1cc([N+](=O)[O-])ccc1C	12	-25	0	17	59*	1	8	.
CCOC(=O)C1CCN(C(=O)CNC(=O)c2nn(-c3ccc(OC)cc3)c(=O)c3ccccc23)CC1	6	0	-2	12	-12	-3	.	.
N#CCSc1nc2c(sc(=S)n2Cc2ccco2)c(=O)n1-c1ccc(F)cc1	3	42	19	6	61*	9	58*	32
O=C(CN1C(=O)C2C3CC(C(Br)C3Br)C2C1=O)N1CCN(Cc2ccccc2)CC1 (stereo not given)	-10	-2	-2	9	3	2	.	.
SMILES	Calb FLC	T cruzi inh	SKKanGAS inh	CSC inhib	Mdm2-MdmX inh	Beta apoptosis	Mdm2 MdmX conf	FLuc counter
Cc1ccc(NC(=O)Cn2nnc(C(=O)NCc3cccs3)c2N)cc1	2	3	-18	3	21	0	.	.
CCCCCCCCCCOC(=O)Cn1c(COc2ccc(OC)cc2)[n+](C)c2ccccc21	-11	29	13	103*!	85*	114*	76*	21
O=C(NC1CCCCC1)C1CCCN1C(=O)Nc1ccccc1 (stereo not given)	5	-8	3	-11	7	-2	.	.
O=C(c1cc(-c2cccc(O)c2)on1)N1CCN(C(c2ccccc2)c2ccccc2)CC1	-2	25	30	144*	50	81*	13	.
CSc1cc(-c2ccc(Cl)cc2)n(Cc2ccccc2)c(=O)c1C#N	4	13	-11	61	98*	9	7	.
O=C(NC(=O)c1ccc(C(F)(F)F)cc1)Nc1ccc(-c2cnco2)cc1	-4	-7	-4	2	56*	8	8	.
Nc1cccnc1S(=O)(=O)c1ccccc1	-4	-13	-8	-15	17	-3	.	.
Cc1ccc(C2CC(c3cccs3)=NN2C(=O)CCl)cc1 (stereo not given)	3	59*	10	29	100*	-10	96*	53*
CCc1cccc2c1Sc1ccccc1CC2N1CCNCC1 (stereo not given)	-28	64*	8	79*	71*	.	24	.
Nc1c(Cl)cc(-c2[nH]c3cc(C(=O)NCCO)ccc3c(=O)c2O)cc1Cl	69	-23	5	4	-7	5	.	.
O=C(NCc1csc(-c2cccs2)n1)C1CCCCC1	-17	12	7	-6	6	-11	.	.
Cc1cc(C)cc(-n2c(SCC(=O)NCc3ccc4c(c3)OCO4)nc3ccccc3c2=O)c1	-9	23	10	7	7	2	.	.
CCOC(=O)c1cc([N+](=O)[O-])sc1NC(=O)c1ccc(S(=O)(=O)N2CC3(C)CC2CC(C)(C)C3)cc1 (stereo not given)	-5	48	3	44	95*	32	51*	57*
CCCCCCc1cc2cc(C(=O)Nc3ccccc3OC)c(=O)oc2cc1O	-1	2	5	19	95*	19	9	.
CCN1C(=O)c2cccc3c(NC(=O)c4ccc(S(=O)(=O)N5CCOCC5)cc4)ccc1c23	-1	8	3	-1	51*	-2	49*	94*
Cc1ccc(Cl)cc1NC(=O)Nc1cccs1	?	-29	-5	4	7	8	.	.
COc1ccc(NC(=O)c2ccc3c(=O)n(CC4CCCO4)c(=S)[nH]c3c2)c(OC)c1 (stereo not given)	11	-5	5	-9	-2	-8	.	.
COC(=O)C1=C(C(=O)OC)[C@@H]2N(Cc3ccccc3)c3ccccc3[C@@]23C[C@@H](C(=O)OC)N(C(=O)c2cc(C)oc2C)C3=N1	12	11	6	26	57*	2	7	.
